This passage reports yeast fitness results from the RNAGym collection of RNA variant scans (doi:10.1126/science.aae0568).

B1: tRNA (parent)
chain: GUUCCGUUGGCGUAAUGGUAACGCGUCUCCCUCCUAAGGAGAAGACUGCGGGUUCGAGUCCCGUACGGAACG

Variants at the floor of the assay were thinned out.

In this series the parent is B1. Put plainly: yeast fitness relative to wild type (ratio to wild type); higher = fitter; tRNA-Arg(CCU), competitive growth, 37 C, YPD. In a few lines: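 Amplicons of the tRNA-Arg(CCU) gene were sequenced, 100-nucleotide paired-end, from the start population and from each end population of a pooled yeast competition. The competition, in six parallel replicates, lasted 24 hours in YPD at 37°C. Fitness relative to wild type was calculated from changes in genotype frequencies. Genotypes had to have ≥ 100 starting reads, and estimates < 0.5 were set to 0.5.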
Regarding G10C C24U, the yeast fitness worked out at 0.716.
The result for G10C U26A C27U C31G A42U U47A U53C reads 0.721; that for G10C G12A A15G G63A, 0.643; that for G10C U26G C27G U32A A40U, at most 0.5.
The result for G10U reads 0.887; that for G10C G25C, 0.615; that for G10C C31G C33U, 0.698.
As to G10C G18A C27G G63C, the yeast fitness is at most 0.5.
G10C C49U C66G: the yeast fitness was at most 0.5.
The result for G10C U19A C31G C34A A42G reads at most 0.5; that for G10C C29U C31U A65U, at most 0.5.
The result for G10C U13A G25A reads 0.534.
In the case of G10C C31U, the yeast fitness came out at 0.78.
The result for G10C C33G A43G C46G C62G reads 0.562.
The result for G10C C34U reads 0.565.
The result for G10C C34G reads 0.501; that for G10C C49G, 0.619; that for G10C C49U, 0.613.
Regarding G10C C49A, the yeast fitness is at most 0.5.
The result for G10C U26A C33U U53C reads 0.576; that for G10U A40G G58A G68C, 0.631.
The result for G10C U16G C31A U32G A57U reads at most 0.5; that for G10C C29G U32G, at most 0.5; that for G10C G23A, 0.57.
As to G10C G51C C61U, the yeast fitness was at most 0.5.
Take G10C C34U G39U A40C: the yeast fitness is at most 0.5.
On to G10C U64A, for which the yeast fitness amounted to 0.671.
The result for G10C G50U reads at most 0.5; that for G10C C24U C29G A45U C46G U47A G50A U64G, 0.536.
The result for G10C G39C G51A reads at most 0.5.
The result for G10C C24U G68C reads at most 0.5; that for G10C C33A A36U U53A U54A, at most 0.5.
For G10C U19G C62G, the yeast fitness was at most 0.5.
In the case of G10C G18A C22U, the yeast fitness was 0.633.
The result for G10U C24G A45G reads at most 0.5; that for G10C C27U G63C, at most 0.5; that for G10C C33A G48A, at most 0.5.
Turning to G10C U13C A15C C24U U54C C60A C62A, the yeast fitness was at most 0.5.
The result for G10C U13A reads 0.549; that for G10C G17A A42U, at most 0.5.
Take G10C C33A A45C: the yeast fitness amounted to 0.551.
For the variant G10C C29G A40U C49G, the yeast fitness is at most 0.5.
The result for G10C C46A G68C reads 0.57; that for G10C U13C C24G C55U, 0.64; that for G10C U19A A37C, 0.502.
The result for G10C C46A reads 0.626.
The result for G10C C46U reads 0.611.
Turning to G10C C49A C55A C62U C66U, the yeast fitness was at most 0.5.
Turning to G10C C29G U53A, the yeast fitness is at most 0.5.
On to G10C G67C, for which the yeast fitness amounted to 0.67.
As for G10C G67A, the yeast fitness came out at 0.673.
Consider G10C C27U A40U A45U, for which the yeast fitness is at most 0.5.
The result for G10C G12C G39A C61U A69C reads 0.528.
For G10C G17A U35G, the yeast fitness is at most 0.5.
As to G10C U19A C30G A40C G67C, the yeast fitness was at most 0.5.
Take G10C C27G C30G G48C A65C: the yeast fitness was at most 0.5.
The result for G10C G51C reads 0.535.
The result for G10C U26A C33U U53C A70C reads 0.724; that for G10C U26C A45G U53C A65C, at most 0.5; that for G10C C27U, 0.679.
In the case of G10C C27U U47G, the yeast fitness worked out at 0.632.
The result for G10C C29U G56A C61U reads at most 0.5; that for G10C U26C, 0.673; that for G10U A69C, 0.827.
The result for G10C G18C C24U reads at most 0.5; that for G10C U35G A43C U47C C55U C66U, at most 0.5; that for G10C C46U C66U, 0.561.
Take G10C C30G C60A: the yeast fitness was at most 0.5.
Take G10C U26A C33U A70G: the yeast fitness was at most 0.5.
Take G10C G12C G39A: the yeast fitness was at most 0.5.
Consider G10C C34U C60A G67A, for which the yeast fitness is at most 0.5.
The result for G10C C31G C49U reads at most 0.5.
Take G10C C29G A37G: the yeast fitness is at most 0.5.
G10C C34G G56C: the yeast fitness amounted to 0.52.
The result for G10C G25A U64C reads at most 0.5; that for G10C U28G G39A C49A, at most 0.5; that for G10C C24U G52A G56A, at most 0.5.
G10C U26A C34G: the yeast fitness is at most 0.5.
The result for G10C C27U A36C C61U A65G reads at most 0.5.
Regarding G10C U35G A43C U47C C55U C62U A69C, the yeast fitness is at most 0.5.
The result for G10C G68U reads 0.693; that for G10C G25C U26C U47C, at most 0.5.
Consider G10C U19A C29G C34U, for which the yeast fitness is at most 0.5.
On to G10C U19C C33G, for which the yeast fitness was 0.769.
The result for G10C C60U G63C reads at most 0.5; that for G10C C29U A40U A65U, at most 0.5; that for G10U A43G C46U, at most 0.5.
The result for G10C C30G A65C G68C reads at most 0.5; that for G10C U16G C31A U32G A45G, at most 0.5.
Regarding G10C C27U A43G C46G A69C, the yeast fitness was at most 0.5.
The result for G10C C34G G67U reads 0.584.
The result for G10C C34G G67A reads at most 0.5; that for G10C U32A, 0.53.
With G10C U32C, the yeast fitness amounted to 0.73.
With G10C U47C G67C, the yeast fitness was determined as 0.536.
The result for G10C U16A C30U U64A reads at most 0.5; that for G10C U35G, at most 0.5.
The result for G10C C27U A40U A45U G48A C55U C66U reads 0.591.
Turning to G10C C29G, the yeast fitness is at most 0.5.
Regarding G10C C34A A40G G68C, the yeast fitness is at most 0.5.
The result for G10C C55G A70C reads at most 0.5; that for G10C U26A C49U A65U, 0.553; that for G10C C31A U32C G39A G52C, at most 0.5.
On to G10C C29G A42U, for which the yeast fitness amounted to 0.554.
G10C C29A C33A G52A: the yeast fitness was 0.57.
The result for G10C G38A C61A reads 0.618; that for G10C U26A C27U C34U C49U, 0.602.
As to G10C C27A A42U C62G, the yeast fitness worked out at 0.556.
The result for G10C G38C reads 0.538.
The result for G10C G18C C22U U26G C30U A40G reads at most 0.5; that for G10C C33A C62A, 0.652.
Take G10C U28A: the yeast fitness is 0.59.
As to G10C C29G A40G, the yeast fitness is at most 0.5.
Turning to G10C C33A G56C, the yeast fitness was 0.577.
As to G10C U16A A65G, the yeast fitness is at most 0.5.
As for G10C C30U U54A, the yeast fitness was at most 0.5.
The result for G10C C55U G56C reads at most 0.5; that for G10C C55U G56A, at most 0.5.
For the variant G10C C24U C46U U64C, the yeast fitness is at most 0.5.
As to G10C G25C G38C A40G A42G U64A G68A, the yeast fitness came to 0.515.
For the variant G10C C31A U35C A45U, the yeast fitness was at most 0.5.
The result for G10C C27G A42C C49A reads at most 0.5; that for G10C U32C C66G, at most 0.5; that for G10C C34A A57U G67C, 0.64.
Turning to G10C G17A U28G G39A C49A, the yeast fitness is at most 0.5.
The result for G10C C31G C33U C60U reads at most 0.5.
As to G10C C27A C61U, the yeast fitness is at most 0.5.
The result for G10C G52C reads at most 0.5; that for G10C C27A C34A A40G C60U A65U, at most 0.5; that for G10C C27G A42C C49A A69C, at most 0.5.
The result for G10C G18A G58A C66G reads at most 0.5; that for G10C C34A A57U, 0.577; that for G10C G25C G38C A40G A42G, at most 0.5.
Turning to G10C C24G U28C A37G U47A, the yeast fitness is at most 0.5.
On to G10C G41C C62U C66G A70G, for which the yeast fitness was at most 0.5.
The result for G10C C62U U64A reads at most 0.5.
The result for G10C G63A C66U reads at most 0.5; that for G10C C31A A37U G63A A65G, at most 0.5.
The result for G10C C29G G44C C49A U64C reads at most 0.5; that for G10C C30G C55A, at most 0.5; that for G10C C34U A65G, at most 0.5.
G10C C24U C34U A36U C46A A69C: the yeast fitness is at most 0.5.
The result for G10U A15U C31G G50C U59C C62U reads at most 0.5; that for G10C C61A A69G, at most 0.5.
The result for G10C C30G C49G reads at most 0.5.
For G10C G44A A70U, the yeast fitness is at most 0.5.
For the variant G10C G18C A42G G68A, the yeast fitness is at most 0.5.
The result for G10C G63C reads at most 0.5; that for G10C G63A, 0.59; that for G10C C30A C66A, at most 0.5.
Turning to G10C C30A C66U, the yeast fitness was at most 0.5.
Turning to G10C C66G, the yeast fitness is 0.515.
Take G10C C27U G38A C46G G63A: the yeast fitness is at most 0.5.
Turning to G10C C24G G50A, the yeast fitness was at most 0.5.
The result for G10C G38C C49A G50C G68C reads at most 0.5; that for G10C G50A U59A G67C, at most 0.5.
Take G10C C24U C29A A45U C46G U47A G50A U64G: the yeast fitness stood at 0.575.
The result for G10C C62A reads 0.515; that for G10C U47G, at most 0.5.
The result for G10C U47C reads 0.695.
Take G10C C29G A65C: the yeast fitness is at most 0.5.
As to G10C G56C, the yeast fitness was 0.553.
The result for G10C C60U C62U A70C reads at most 0.5.
For G10C C46U A65C, the yeast fitness came to 0.621.
The result for G10C U53A reads at most 0.5; that for G10C G18A G25C A45G, at most 0.5; that for G10C C46A C55U, 0.603.
